This note sets out measurements from ChEMBL document CHEMBL1128280, “Synthesis, topoisomerase I inhibitory activity, and in vivo evaluation of 11-azacamptothecin analogs” (J Med Chem, 1995).

Data set [1] in a line: Aqueous solubility determined in pH 5 acetate buffer. It is filed as physicochemical. Put shortly: (§1)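 Excess solid equilibrated in 0.25 mL 0.1 M sodium acetate, pH 5.0, 25 °C, 24 h; filtered (0.22 μm); lactone and carboxylate forms separated by reverse-phase C-18 HPLC, mobile phase 40% organic/60% aqueous with 0.005 M tetrabutylammonium phosphate; quantified against calibration curves of standard peak areas.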

A short description of data set [2]: (§2) Concentration required to inhibit 50% growth of human colon carcinoma cell line (HT-29). The class given is functional, cell-based. The essentials:
(§3)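 MTT microculture tetrazolium assay; cells grown in α-MEM with 15% heat-inactivated FBS, glutamine, pyruvate, insulin, nonessential amino acids, gentamycin, 37 °C, 5% CO2; adhered overnight, exposed to compound 48 h then fresh medium 48 h; 0.17 nM to 10 μM, quadruplicate; 4 h MTT, DMSO extraction; four-parameter logistic fit, usually single curve.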

Data set [3] has as its system Mus musculus. In words: Delay in tumor growth in mice to 500% volume of day 1 relative to control at dose 25 mg/kg. It is filed as functional. The essentials: (§4)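 Female nu/nu mice bearing subcutaneous flank HT-29 xenografts; single-bolus subcutaneous maximum tolerated dose first set in tumor-free mice by body weight loss, then split into three portions given over one day (N = 6); caliper volume = length × width²/2; T−C = difference in days for mean tumor volume to reach 500% of initial, treated vs controls.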

The next data set deals with SK-OV-3. In words: Concentration required to inhibit 50% growth of human ovarian cancer cell line(SK-OV-3) was measured. It is filed as functional, cell-based. The essentials: as §3
The next data set relates to SK-VLB. The data set can be described thus: Concentration required to inhibit 50% growth of vinblastine resistant ovarian cancer cell line(SKVLB). It is filed as functional, cell-based. To be noted: Homo sapiens. Put shortly:
as §3

The test system of another data set is HT-29. The description is as §2. The class given is functional, cell-based. The essentials:
as §3

The nature of data set [4]: Aqueous solubility in pH 5 acetate buffer. It is filed as physicochemical. The essentials:
as §1

The subject of data set [5] is Mus musculus. The data set can be described thus: Delay in tumor growth in mice to 500% volume of day 1 relative to control at dose 146 mg/kg. It is filed as functional. The essentials:
as §4

Data set [6] has as its system Mus musculus. The data set can be described thus: Delay in tumor growth in mice to 500% volume of day 1 relative to control at dose 90 mg/kg. It is filed as functional. The essentials: as §4
Data set [7] has as its system Mus musculus. The data set can be described thus: Delay in tumor growth in mice to 500% volume of day 1 relative to control at dose 120 mg/kg. The class given is functional. The essentials:
as §4

The subject of data set [8] is Mus musculus. In words: Delay in tumor growth in mice to 500% volume of day 1 relative to control at dose 54 mg/kg. It is filed as functional. The essentials:
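Female nu/nu mice (18-24 g) with subcutaneous HT-29 flank xenografts, N = 6. Maximum tolerated single subcutaneous bolus first set by body weight loss in tumor-free nude mice. That dose was split into three portions given over one day. Tumor volume by calipers as length × width²/2. T−C is the delay, in days, for mean tumor volume to reach 500% of initial versus untreated controls.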

Data set [9] relates to Mus musculus. In words: Delay in tumor growth in mice to 500% volume of day 1 relative to control at dose 100 mg/kg. The class given is functional. Put shortly: as §4
The test system of data set [10] is Mus musculus. In words: Delay in tumor growth in mice to 500% volume of day 1 relative to control at dose 200 mg/kg. It is filed as functional. The essentials:
as §4

Values after ≈ are worked out from the molar mass of the structure shown. Where only a bound is given, the exact number is not on record here.

With `CCc1c2c(nc3cnc(C(=N)NO)cc13)-c1cc3c(c(=O)n1C2)COC(=O)[C@]3(O)CC`, in data set [1], the solubility is greater than 3000 µg/mL. In addition, the IC50 in data set [2] was 7 nM; in the data set on SK-OV-3, 0.8 nM. This compound also returned a T-C in the data set on Mus musculus [3] of 15 days.
Turning to `CCc1c2c(nc3cnc(CN)cc13)-c1cc3c(c(=O)n1C2)COC(=O)[C@]3(O)CC`, the IC50 in the data set on SK-VLB worked out at 444 nM; with SK-OV-3 it was 32 nM.
On to `CC[C@@]1(O)C(=O)OCc2c1cc1n(c2=O)Cc2c-1nc1cnc(C#CCN)cc1c2C`, for which the IC50 worked out at 355 nM in [2] and 245 nM in the data set with SK-OV-3.
Regarding `CCc1c2c(nc3cnc(C#N)cc13)-c1cc3c(c(=O)n1C2)COC(=O)[C@]3(O)CC`, the IC50 with HT-29 came to 17 nM.
For the compound `CC[C@@]1(O)C(=O)OCc2c1cc1n(c2=O)Cc2cc3ccccc3nc2-1` [CAMPTOTHECIN], in [4], the solubility was less than 5 µg/mL.
`CC[C@@]1(O)C(=O)OCc2c1cc1n(c2=O)Cc2cc3cc[n+]([O-])cc3nc2-1`: in data set [4], the concentration in solution (solubility) was 300 µg/mL (≈ 0.821 mM).
`CCc1c2c(nc3cnc(Br)cc13)-c1cc3c(c(=O)n1C2)COC(=O)[C@]3(O)CC`: the midpoint of inhibition in the data set with HT-29, the IC50, lay at 7 nM.
Turning to `CCc1c2c(nc3cnc(C#CCN)cc13)-c1cc3c(c(=O)n1C2)COC(=O)[C@]3(O)CC`, the concentration in solution in [1] (solubility) was 5700 µg/mL (≈ 13.2 mM). For the same compound, the IC50 with HT-29 turned out to be 351 nM; in the data set on SK-VLB it was 384 nM; in the data set on SK-OV-3 it was 243 nM. The compound also showed a T-C in the data set with Mus musculus [5] of 1.5 days.
With `CCOC(=O)c1cc2c(CC)c3c(nc2cn1)-c1cc2c(c(=O)n1C3)COC(=O)[C@]2(O)CC`, the half-maximal inhibitory concentration (IC50) in the data set on HT-29 was 26 nM.
`CCc1c2c(nc3cnc(C(=N)N)cc13)-c1cc3c(c(=O)n1C2)COC(=O)[C@]3(O)CC` showed a solubility in [1] greater than 3000 µg/mL. In addition, the results for the IC50 (in data set [2]; in the data set with SK-OV-3) were 311 nM and 71 nM, respectively. The compound further came in with a T-C with Mus musculus [6] of 6 days.
In data set [1], `CC[C@@]1(O)C(=O)OCc2c1cc1n(c2=O)Cc2c-1nc1c[n+]([O-])c(CN)cc1c2C` yielded a solubility greater than 3000 µg/mL. Further, the IC50 was determined as 731 nM in data set [2] and 66 nM with SK-OV-3. Moreover, the T-C in the data set with Mus musculus [7] was 5.3 days.
As to `CCc1c2c(nc3cnccc13)-c1cc3c(c(=O)n1C2)COC(=O)[C@]3(O)CC`, the concentration in solution in data set [4] (solubility) was 10 µg/mL (≈ 0.0265 mM).
With `CC[C@@]1(O)C(=O)OCc2c1cc1n(c2=O)Cc2cc3c(CN(C)C)c(O)ccc3nc2-1.Cl` [TOPOTECAN HYDROCHLORIDE], in data set [1], the solubility came out at 3100 µg/mL. This compound came in with a T-C in the data set on Mus musculus [8] of 10.3 days.
Turning to `CC[C@@]1(O)C(=O)OCc2c1cc1n(c2=O)Cc2c-1nc1cnc(Br)cc1c2C`, the IC50 was found to be 1 nM with HT-29, 0.5 nM in the data set on SK-VLB and 1 nM in the data set with SK-OV-3.
Compound `CCc1c2c(nc3c[n+](C)ccc13)-c1cc3c(c(=O)n1C2)COC(=O)[C@]3(O)CC.[I-]` showed a solubility in data set [4] greater than 2500 µg/mL. The compound also came in with a T-C in the data set on Mus musculus [9] of 3.5 days.
`CC[C@@]1(O)C(=O)OCc2c1cc1n(c2=O)Cc2c-1nc1cnc(CN)cc1c2C` gave a solubility in data set [1] of 7200 µg/mL (≈ 18.3 mM). Also, the IC50 with HT-29 turned out to be 123 nM; in the data set with SK-VLB, 42 nM; in the data set on SK-OV-3 it was 17 nM. Further, the T-C in the data set on Mus musculus [10] stood at 3.4 days.
